Values without a mark were called inactive. Results filed as inconclusive are left out. Active and inactive are the calls of the source.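 The calls were made as follows, unless noted: active = cell viability at or below a set limit in both duplicate runs, the limit being the all-compound median minus 4 SD (cut at about 23% in these data, passing the limit was not always enough); inconclusive = no clear call, values can overlap the other calls; inactive = the rest.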
Key:
[1] = S. cerevisiae growth inhibition in permissive medium (OD615), pilot counter-assay for S. cerevisiae lifespan shortening project, permissive growth control (AID 705;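 active = growth inhibition above 25% in both replicates, a cutoff set 3 SD above the mean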); details: OD615, 24 h, at 10 µM, hits give high values
Summary of the method: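 System: engineered DeaD yeast; Medium: permissive raffinose/galactose medium; Compound dosing: 10 µM single dose, 0.25% DMSO; Incubation: 4 h cell pre-growth, 24 h exposure at 30 °C; Technique: OD at 615 nm; Evaluation: growth inhibition from lowered OD615 after 24 h.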

[2] = S. cerevisiae growth inhibition in restrictive medium, OD615, pilot screen, restrictive growth control, yeast lifespan reduction project (AID 706;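 active = growth inhibition above a set limit, 3 SD over mean compound inhibition, in both replicates, cut at about 43% in these data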;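 also: modified DeaD lifespan yeast strain shifted to restrictive glucose medium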); details: OD615, 48 h, at 10 µM, hits give high values
Summary of the method: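 Material: modified S. cerevisiae; buffer or medium: CSMM-D glucose medium; doses: one concentration, 10 µM final, 0.25% DMSO; incubation: 48 h compound exposure at 30 °C; detection: optical density at 615 nm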

[3] = doxorubicin toxicity protection in MRP-1 cells – H69AR cells, CellTiter-Glo, duplicate, MRP-1 activator project, pilot screen (AID 807;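 active = viability increase at or above a cutoff of the median across tested compounds plus 3 SD, cut at about 8.5% in these data, passing the limit was not always enough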;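 also: compound pretreatment 18-22 h then 72 h combined with doxorubicin; 0% = doxorubicin alone and 100% = vehicle without doxorubicin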); details: H69AR viability with doxorubicin, CellTiter-Glo luminescence; at 10 µM; hits give high values
[4] = viability of HCT116 without oncogenic beta-catenin – human colon tumor cells, pilot screen (AID 823); details: HCT116 beta-catenin knockout viability, CellTiter-Glo, 60 h; at 10 µM; hits give low values;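 also: 0% = wells killed by 20 µM Hyamine and 100% = untreated DMSO cell wells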
[5] = viability of PTEN-null HCT116 cells – cell-based, HCT116 clonal line, CellTiter-Glo, pilot screen (AID 824;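 active = viability at or below 27.92% in each of two runs, the all-compound median minus 4 SD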;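 also: 0% = 20 µM Hyamine control and 100% = vehicle cell control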); details: HCT116 PTEN-deleted viability, 60 h, at 10 µM, hits give low values
[6] = RAM pathway blockade in budding yeast – dse1pr::URA3 reporter, 5-FOA selection, pilot screen (AID 869;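 active = inhibition over a set limit, the all-compound mean plus 3 SD, in both replicate runs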;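 also: 0% = DMSO wells with no growth and 100% = 10 µM 1-NA-PP1 with full growth; RAM network block rescues cells from 5-FOA so hits raise OD615 growth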); details: S. cerevisiae dse1pr::URA3 5-FOA growth, OD615, 2 d; at 10 µM; hits give high values; strain carries analog-sensitive mutant Cbk1 kinase
[7] = RAM signaling pathway blockade in yeast – S. cerevisiae, Pdr1DBD-CYC8 efflux-inhibited sensitized strain, primary screen (AID 1298;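 active = RAM network inhibition above 8.4% in each of two replicates, 3 SD over the compound average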;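 also: 0% = DMSO untreated cells without growth and 100% = 10 µM 1-NA-PP1 full growth; higher means more yeast growth rescued from 5-FOA killing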); details: S. cerevisiae cbk1-as DSE1-URA3 strain, 5-FOA growth OD615, 2 d; at 50 µM; hits give high values

SMILES	growth inhibition [1]	growth inhibition [2]	viability increase [3]	viability [4]	viability [5]	inhibition [6]	RAM network inhibition [7]
COc1nc(NC(C)(C)C)nc(Oc2ccc(=O)n(C)n2)n1	-0.24%	-10.7%	0.23%	102%	96.5%	0.495%	5.11%
COc1ccc(C(=O)NCC23C=CC(O2)C2C(=O)N(Cc4ccccc4)C(=O)C23)cc1 (stereo unspecified)	-5.3%	13.4%	-0.77%	85.1%	88.8%	2.19%	3.67%
COCCCNc1oc(-c2ccccc2F)nc1C#N	-13.2%	-15.9%	2.02%	105%	97.2%	-0.74%	0.89%
CCN(CCNC(=O)Cn1cc2c(n1)CCCC2)c1ccccc1	-4.85%	-6.55%	0.42%	109%	93.5%	2.4%	0.1%
CCOC(=O)Cn1c(C)cc(=O)c2cccc(C)c21	-19.8%	-12.9%	0.49%	92%	96.9%	0.035%	1.15%
Cc1ccc(C2CC(c3ccc(F)cc3)Nc3nc(N)nn32)cc1 (stereo unspecified)	-3.28%	5.93%	-3.44%	99.8%	86.7%	0.25%	2.86%
CC1(C)CC(=O)C=C(Nc2ccccc2F)C1	-10.4%	-10.5%	-2.25%	111%	98.3%	-0.01%	1.22%
COc1cc2[nH]c(=O)n(CCCCCC(=O)N3CCN(c4ccccc4)CC3)c(=O)c2cc1OC	-20.4%	-2.1%	-4.46%	58.5%	52.5%	1.25%	0.58%
C=COCCn1c(-c2nonc2N)nc2ccccc21	-6.54%	-3.9%	-4.61%	82.4%	74.9%	1.75%	6.18%
Cc1csc2nc(CNS(=O)(=O)c3ccc4c(c3)CCCC4)cn12	-17.5%	0.8%	-0.44%	101%	93.2%	1.17%	0.48%
CC1CCCC(NC(=O)Cn2cc3c(n2)CCCCC3)C1C (stereo unspecified)	-16%	-6.99%	0.62%	95.7%	90.8%	-0.355%	0.1%
CC(C)c1ccc(NC(=O)c2cccnc2)cc1	-3.85%	-12.2%	0.68%	89.4%	94.3%	0.32%	2.26%
CC1CCN(CCCNC(=O)c2cc3c(=O)n(C)c4ccccc4c3n2C)CC1	0.225%	-4.35%	-5.04%	43.1%	50%	-0.26%	1.43%
Cc1cccc(OCCCCCNCCO)c1	-16%	-8.45%	-0.72%	98.6%	94.6%	1.7%	0.57%
CCCN(CCC)S(=O)(=O)c1cc(Br)cc2c1N(C(=O)CC)CC2	-8.33%	-21.3%	-4.77%	65.9%	69.7%	0.885%	4.71%
O=C(Cn1cc2c(n1)CCCC2)NCCCN1CCN(c2ccccc2F)CC1	-16.9%	-6.56%	-3.08%	89.5%	89%	0.665%	5.8%
Cc1nnc2ccc(N3CCN(C(=O)c4ccccc4)CC3)nn12	-4.49%	5.48%	0.13%	98.9%	95.2%	1.42%	2.92%
O=C(c1c(Cl)nc2sccn12)N1CCN(c2cccc(Cl)c2)CC1	0.85%	18.6%	-4.96%	13.8% (active)	17.8% (active)	0.91%	5.21%
O=C(O)CC1Sc2ccccc2NC1=O (stereo unspecified)	-7.26%	0.575%	-1.79%	90.2%	96%	1.49%	4.47%
Cc1ccsc1C1C2=C(CC(C)(C)CC2=O)Nc2ncnn21 (stereo unspecified)	-13.7%	11.9%	-4.49%	101%	102%	1.98%	4.28%
CCOC(=O)C1CCCN(C(=O)c2ccccc2Oc2ccccc2)C1 (stereo unspecified)	-6.35%	-9.14%	-1.3%	91.1%	102%	0.545%	1.27%
CCOC(=O)COC(=O)c1ccc(O)cc1	-4.13%	-13.5%	-0.28%	93%	97.8%	1.47%	0.37%
Cc1cccc(Cn2c(N(C)Cc3ccccc3)nc3c2c(=O)[nH]c(=O)n3C)c1	-0.355%	-7.32%	-2.61%	75.6%	64.8%	2.08%	2.26%
COc1ccc(NC(=O)C2CCCN2S(=O)(=O)c2ccc3c(c2)CCC(=O)N3)cc1Cl (stereo unspecified)	-1.44%	-23.7%	-2.9%	90.8%	87.7%	1.18%	1.9%

SMILES	growth inhibition [1]	growth inhibition [2]	viability increase [3]	viability [4]	viability [5]	inhibition [6]	RAM network inhibition [7]
CN(C)c1ccc(NC(=O)Cn2c(=O)n(Cc3ccccc3)c(=O)c3ccccc32)cc1	-0.65%	1.48%	3%	83.2%	88.3%	0.52%	8.96%
COc1cccc(C2CC(c3cccc(C)c3)n3ncnc3N2)c1 (stereo unspecified)	-9.14%	-3.84%	-2.07%	90%	90.4%	0.92%	0.74%
c1coc(Cn2c(SCc3nc4ccccc4[nH]3)nnc2-c2cccs2)c1	0.98%	21.3%	-1.17%	93%	89.8%	3.64%	1.24%
CCOc1ccc(-c2noc(CCC(=O)O)n2)cc1	6.08%	-3.1%	0.28%	102%	95.1%	1.56%	0.42%
C=CCn1cc(C(=O)NCCCOC)c(=O)c2cc(S(=O)(=O)N3CCC(C)CC3)ccc21	-10.6%	-19.6%	-3.54%	96.7%	87%	1.56%	-0.52%
Cc1cc(C)n(CC(O)Cn2c3ccccc3c3ccccc32)c(=O)n1 (stereo unspecified)	-7.41%	-12.9%	-2.44%	90%	91.5%	1.3%	5.3%
CC1(C)CC(=O)N(c2ccccc2)C1(C)O (stereo unspecified)	-8.08%	-4.3%	0.17%	93.7%	104%	0.395%	1.53%
C=CCNc1ncnc2ccc(Br)cc12	2.36%	9.25%	-5.67%	84.1%	75.8%	1.87%	4.09%
CC1CCCN(C(c2ccccc2)c2sc3ncnn3c2O)C1 (stereo unspecified)	-7.14%	-1.14%	3.23%	96.6%	84.8%	2.16%	4.56%
O=C(O)CCCCCN1C(=O)c2ccc(C(=O)O)cc2C1=O	-14.4%	-10.8%	1.08%	103%	105%	1.88%	6.72%
CC1CC(C)CN(CCCNC(=O)Cn2ncc3c(=O)oc4ccccc4c32)C1 (stereo unspecified)	-0.3%	0.08%	-1.86%	99%	101%	3.87%	5%
NC(=O)CN1CCN(C(=O)NC2CCCCC2)CC1	-18.1%	-12.7%	0.06%	96%	97.9%	2.7%	2.11%
O=C(Nc1nc(-c2ccccn2)cs1)C1COc2ccccc2O1 (stereo unspecified)	84.5% (active)	96.9% (active)	-0.68%	10.3% (active)	11.5% (active)	0.255%	-2.19%
Cc1ccc(C(=O)NCc2ccco2)cc1S(=O)(=O)N1CCCCC1	-11.6%	-5.65%	-5.21%	82.9%	85.5%	3%	6.81%
CC(C)N1C(=O)CCC1C(=O)NCCc1ccc(Cl)cc1 (stereo unspecified)	-1.75%	3.14%	0.32%	100%	97.3%	0.29%	-0.47%
COc1cccc(-c2nc(CS(=O)CC(=O)NC3CC3)c(C)o2)c1 (stereo unspecified)	1.62%	14.2%	-2.91%	101%	101%	0.52%	0.14%
COc1ccc(-c2cc(C(F)F)n3ncc(C(=O)N4CCN(C(=O)c5ccco5)CC4)c3n2)cc1	-2.55%	-0.9%	-5.07%	74.5%	72.6%	0.475%	10.2%
CCC(=O)c1ccc(N2CCN(C(=O)COc3ccc(F)cc3)CC2)c(F)c1	-5.39%	-3.45%	-2.21%	73.7%	82.5%	1.71%	5.92%
CCOCCCNC(=O)Cn1cc2c(n1)CCCC2	3.43%	1.36%	-0.46%	105%	98.8%	1.91%	1.03%
O=C(Oc1ccc2c(=O)c(Cl)coc2c1)c1ccncc1	-0.185%	7.12%	-4.3%	90.4%	99.2%	0.015%	-0.99%
Cn1c(=O)oc2cc(S(=O)(=O)N3CCCc4ccccc43)ccc21	-5.55%	-1.98%	-5.94%	18.1% (active)	23.5% (active)	1.96%	3.9%
CC(C)N1C(=O)CCC1C(=O)N1CCC(Cc2ccccc2)CC1 (stereo unspecified)	-8.06%	0.645%	1.19%	102%	95.3%	1.92%	2.34%
Cc1ccc2oc(=O)c3cnn(CC(=O)N4CCc5ccccc5C4)c3c2c1	-10.4%	-4.8%	-0.98%	93.5%	92.1%	1.77%	3.4%
O=c1cc(-c2c(F)c(F)c(F)c(F)c2F)oc2c(F)c(F)c(F)c(F)c12	-8.86%	-6.48%	-7%	1.3% (active)	1.25% (active)	-0.35%	-1.25%

From PubChem BioAssay
